In BindingDB's records for doi:10.1021/acsmedchemlett.0c00544 (Peking University Health Science Center, 2021):

How the values were obtained:
[1] = biological target: T1, Signal transducer and activator of transcription 3 (Homo sapiens, UniProt P40763); test: Inhibition of IL-6 induced STAT3 transcriptional activity in human HEK-Blue IL-6 cells assessed as secreted embryonic alkaline phosphatase reporter gene expression measured after 20 hrs by microplate reader
Outline: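 HEK-Blue IL-6 reporter cells were treated for 20 h. IL-6/JAK/STAT3 pathway activity was quantified from secreted SEAP using a detection reagent, with parallel MTT viability. Values are averages of three independent experiments.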

[2] = biological target: T1, Signal transducer and activator of transcription 3; test: Inhibition of IL-6 induced STAT3 transcriptional activity in human HEK-Blue IL-6 cells assessed as secreted embryonic alkaline phosphatase reporter gene expression by microplate reader
Outline: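 HEK-Blue IL-6 reporter cells were treated for 20 h, and STAT3 pathway activity was quantified from secreted SEAP using a detection reagent. […] Values are averages of three independent experiments.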

T1 sequence (P40763 whole entry): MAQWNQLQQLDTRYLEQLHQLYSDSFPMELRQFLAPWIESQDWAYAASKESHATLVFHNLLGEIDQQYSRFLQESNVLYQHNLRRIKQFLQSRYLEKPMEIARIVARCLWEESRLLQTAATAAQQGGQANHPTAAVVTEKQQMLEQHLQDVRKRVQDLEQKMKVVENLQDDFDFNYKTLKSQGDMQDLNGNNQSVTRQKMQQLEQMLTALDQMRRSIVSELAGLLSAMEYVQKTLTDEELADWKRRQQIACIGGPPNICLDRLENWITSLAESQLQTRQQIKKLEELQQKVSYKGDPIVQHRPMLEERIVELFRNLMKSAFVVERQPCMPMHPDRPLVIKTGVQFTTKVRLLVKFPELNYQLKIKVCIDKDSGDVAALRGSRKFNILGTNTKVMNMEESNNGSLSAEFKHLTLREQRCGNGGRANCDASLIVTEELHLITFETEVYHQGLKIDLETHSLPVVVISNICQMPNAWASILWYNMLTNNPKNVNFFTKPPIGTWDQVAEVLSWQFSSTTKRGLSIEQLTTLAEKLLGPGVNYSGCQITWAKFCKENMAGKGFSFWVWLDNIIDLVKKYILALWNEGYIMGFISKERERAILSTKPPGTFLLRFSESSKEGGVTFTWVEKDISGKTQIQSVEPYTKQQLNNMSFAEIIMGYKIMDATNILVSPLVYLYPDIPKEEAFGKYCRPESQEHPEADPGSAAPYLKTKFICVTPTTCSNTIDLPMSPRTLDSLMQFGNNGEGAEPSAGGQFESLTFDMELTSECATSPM

Row | Compound | IC50 [1] | IC50 [2]
1 | C[C@H](NC(=O)/C(C#N)=C/c1cccc(Br)n1)c1ccccc1 [Wp 1066] | 2.5 µM | 1.79 µM
2 | CC(=O)Oc1ccccc1C(=O)Nc1ncc([N+](=O)[O-])s1 [Alinia] | 9.8 µM | 9.98 µM
